31 molecules from ChEMBL document CHEMBL1138555, “N-acylated and N,N'-diacylated imidazolidine-2-thione derivatives and N,N'-diacylated tetrahydropyrimidine-2(1H)-thione analogues: synthesis and antiproliferative activity” (Eur J Med Chem, 2009) can be followed below.

The structures appear in SMILES notation.

The test system of this assay is MT4. The assay can be described thus: Antiproliferative activity against human MT4 cells assessed as reduction of growth by MTT assay. Format: functional, cell-based. The procedure, abridged: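 MT-4 lymphoblastoid T cells (ATCC) in RPMI 1640 with 10% FCS, penicillin/streptomycin, checked for mycoplasma. 1 × 10⁴ mock-infected cells per well with serial dilutions from a 100 mM DMSO stock. Incubated 4 days at 37 °C, viable cells counted by MTT. IC50 versus untreated controls by linear regression. Mean of three separate experiments.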
For orientation: Formazan colour is commonly taken as a measure of viable cells.
As usually defined, the IC50 is the point on the concentration scale where inhibition reaches its midpoint. With `CC(C)(C)c1ccc(C(=O)N2CCN(C(=O)c3ccc(C(C)(C)C)cc3)C2=S)cc1`, the IC50 is above 100 µM.

As for `O=C(c1ccccc1)N1CCCN(C(=O)c2ccccc2)C1=S`, the IC50 was above 100 µM.

On to `Cc1ccc(C(=O)N2CCN(C=O)C2=S)cc1`, for which the IC50 amounted to 31 µM.

As for `O=C(c1ccco1)N1CCCN(C(=O)c2ccco2)C1=S`, the half-inhibitory concentration (IC50) worked out at 36 µM.

Regarding `O=C(c1cc(Cl)cc(Cl)c1)N1CCCN(C(=O)c2cc(Cl)cc(Cl)c2)C1=S`, the IC50 came out at 30 µM.

In the case of `O=C(c1cccc([N+](=O)[O-])c1)N1CCN(C(=O)c2cccc([N+](=O)[O-])c2)C1=S`, the IC50 was above 100 µM.

As for `O=C(c1ccccc1Cl)N1CCCN(C(=O)c2ccccc2Cl)C1=S`, the IC50 was above 100 µM.

Regarding `Cc1ccc(C(=O)N2CCN(C(=O)c3ccc(C)cc3)C2=S)cc1`, the IC50 came out at 35 µM.

`O=C(c1ccc(Cl)c([N+](=O)[O-])c1)N1CCN(C(=O)c2ccc(Cl)c([N+](=O)[O-])c2)C1=S`: the half-inhibitory concentration (IC50) was 11 µM.

As for `O=C(c1cccs1)N1CCCN(C(=O)c2cccs2)C1=S`, the IC50 is above 100 µM.

For `O=C(c1cccc(Cl)c1)N1CCN(C(=O)c2cccc(Cl)c2)C1=S`, the IC50 amounted to 35 µM.

Take `O=C(c1ccc(Cl)c(Cl)c1)N1CCCN(C(=O)c2ccc(Cl)c(Cl)c2)C1=S`: the IC50 turned out to be 72 µM.

With `CC(C)(C)C(=O)/C(C#N)=C/N1CCN(C(=O)c2ccco2)C1=S`, the IC50 stood at 14 µM.

For `O=C(c1ccc(Cl)cc1)N1CCN(C(=O)c2ccc(Cl)cc2)C1=S`, the 50% inhibitory concentration (IC50) came out at 9.9 µM.

`CC(=O)N1CCN(C(C)=O)C1=S`: the IC50 is above 100 µM.

Turning to `COc1cc(C(=O)N2CCCN(C(=O)c3cc(OC)c(OC)c(OC)c3)C2=S)cc(OC)c1OC`, the 50% inhibitory concentration (IC50) is above 100 µM.

With `Cc1ccccc1C(=O)N1CCN(C(=O)c2ccccc2C)C1=S`, the IC50 was above 100 µM.

With `O=CN1CCN(C(=O)c2ccccc2)C1=S`, the half-maximal inhibitory concentration (IC50) was determined as 12 µM.

Regarding `CC(=O)/C(=C/N1CCN(C(=O)c2ccco2)C1=O)C(=O)c1ccccc1`, the IC50 is above 100 µM.

For the molecule `Cc1ccc(C(=O)N2CCCN(C(=O)c3ccc(C)cc3)C2=S)cc1`, the IC50 was above 100 µM.

For `O=C(c1ccccc1Cl)N1CCN(C(=O)c2ccccc2Cl)C1=S`, the IC50 worked out at 54 µM.

Consider `CC(=O)N1CCN(C=O)C1=S`, for which the IC50 is above 100 µM.

In the case of `O=C(c1ccc(Cl)cc1)N1CCCN(C(=O)c2ccc(Cl)cc2)C1=S`, the IC50 was found to be 38 µM.

Regarding `N#CC(C#N)=CN1CCN(C(=O)c2ccco2)C1=O`, the IC50 was above 100 µM.

Regarding `O=C(c1ccc(Cl)cc1Cl)N1CCCN(C(=O)c2ccc(Cl)cc2Cl)C1=S`, the IC50 was above 100 µM.

As to `COc1ccc(C(=O)N2CCN(C(=O)c3ccc(OC)cc3)C2=S)cc1`, the IC50 is above 100 µM.

In the case of `O=CN1CCN(C(=O)/C=C/c2ccccc2)C1=S`, the concentration for half-maximal inhibition (IC50) is above 100 µM.

With `O=C(c1ccccc1)N1CCN(C(=O)c2ccccc2)C1=S`, the IC50 was determined as 94 µM.

For `O=C(c1cccc2ccccc12)N1CCN(C(=O)c2cccc3ccccc23)C1=S`, the IC50 came out at 13 µM.

Regarding `CCOC(=O)/C(=C/N1CCN(C(=O)c2ccco2)C1=O)C(=O)c1ccccc1`, the half-inhibitory concentration (IC50) came out at 43 µM.

With `CC(C)(C)C(=O)N1CCN(C=O)C1=S`, the IC50 was determined as 43 µM.
